Experimental data as given in ChEMBL document CHEMBL1153730, “Bioactive constituents of the stem bark of Beilschmiedia zenkeri” (J Nat Prod, 2009).
pIC50: −log10 of the molar value. ≈ marks a conversion by molar mass, not a printed value. Calls of active or inactive are those of the source. The rule behind the calls is not given here.

Columns and labels:
Pseudomonas agarici = experiment: Antibacterial activity against Pseudomonas agarici by agar well diffusion method; type: functional
In short: (§1)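 Agar well diffusion on pure compounds, with the value reported as MIC. Ampicillin was the positive control for B. subtilis and gentamicin for P. agarici.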

Bacillus subtilis = experiment: Antibacterial activity against Bacillus subtilis by agar well diffusion method; type: functional; in short: as §1
Streptococcus minor = experiment: Antibacterial activity against Streptococcus minor by agar well diffusion method; type: functional
In short: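 Agar well diffusion run on extracts and pure compounds, following earlier reports. Ampicillin served as the positive control for this strain. Activity was reported as MIC (µM).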

Plasmodium falciparum = experiment: Antiplasmodial activity against chloroquine-resistant Plasmodium falciparum W2 rings after 48 hrs by FACS analysis; type: functional, organism-based; conditions: W2, 48 h

COc1cc2c(c(OC)c1OC)[C@H](OC)C[C@@H](c1ccccc1)O2
Activity (Pseudomonas agarici): inactive | Activity (Bacillus subtilis): inactive | Activity (Streptococcus minor): inactive

O=C(/C=C/c1ccccc1)NCCc1ccc2c(c1)OCO2
Activity (Pseudomonas agarici): inactive | Activity (Bacillus subtilis): inactive | Activity (Streptococcus minor): inactive

COc1cc2c(c(OC)c1OC)[C@H](O[C@@H]1C[C@@H](c3ccccc3)Oc3cc(OC)c(OC)c(OC)c31)C[C@@H](c1ccccc1)O2
Activity (Pseudomonas agarici): inactive | Activity (Bacillus subtilis): inactive | Activity (Streptococcus minor): inactive

COc1cc2c(c(O)c1OC)[C@H](O[C@@H]1C[C@@H](c3ccccc3)Oc3cc(OC)c(OC)c(OC)c31)C[C@@H](c1ccccc1)O2 [BEILSCHMIEFLAVONOID B]
Activity (Pseudomonas agarici): inactive | Activity (Bacillus subtilis): inactive | MIC (Streptococcus minor): 198 µM (≈ 119 µg/mL)

COc1cc2c(c(OC)c1OC)[C@H](O)C[C@@H](c1ccccc1)O2
Activity (Pseudomonas agarici): inactive | Activity (Bacillus subtilis): inactive | Activity (Streptococcus minor): inactive

CCCCCCCCCCCCCCC(=O)OC[C@@H](O)CO
Activity (Pseudomonas agarici): inactive | Activity (Bacillus subtilis): inactive | Activity (Streptococcus minor): inactive

CC(C)CNC(=O)/C=C/C=C/CCCCCC/C=C/c1ccc2c(c1)OCO2 [GUINEENSINE]
MIC (Pseudomonas agarici): 81.5 µM (≈ 31.3 µg/mL) | MIC (Bacillus subtilis): 163 µM (≈ 62.5 µg/mL) | pIC50 (Plasmodium falciparum): 5.43 | Activity (Streptococcus minor): inactive

COc1cc(O)c2c(c1OC)OC(c1ccccc1)CC2=O (stereo not given)
Activity (Pseudomonas agarici): inactive | Activity (Bacillus subtilis): inactive | pIC50 (Plasmodium falciparum): 5.03 | Activity (Streptococcus minor): inactive

C=C(C)[C@@H]1CC[C@]2(C(=O)O)CC[C@]3(C)[C@H](CC[C@@H]4[C@@]5(C)CC[C@H](O)C(C)(C)[C@@H]5CC[C@]43C)[C@@H]12 [BETULINIC ACID]
Activity (Pseudomonas agarici): inactive | Activity (Bacillus subtilis): inactive | pIC50 (Plasmodium falciparum): 5.28 | Activity (Streptococcus minor): inactive
